Test results: ChEMBL document CHEMBL4033795, “Design, Synthesis, and Structure-Activity Relationship Study of 2-Oxo-3,4-dihydropyrimido[4,5- d]pyrimidines as New Colony Stimulating Factor 1 Receptor (CSF1R) Kinase Inhibitors” (J Med Chem, 2018)

Key:
[1] = target: Macrophage colony-stimulating factor 1 receptor (Homo sapiens, UniProt P07333); experiment: Inhibition of recombinant human His-tagged CSF1R cytoplasmic domain (538 to 910 residues) expressed in baculovirus using tyr4 peptide as substrate after 1 hr by FRET-based Z'-Lyte assay
Sequence of Macrophage colony-stimulating factor 1 receptor (P07333 whole entry, the tested form may be a part): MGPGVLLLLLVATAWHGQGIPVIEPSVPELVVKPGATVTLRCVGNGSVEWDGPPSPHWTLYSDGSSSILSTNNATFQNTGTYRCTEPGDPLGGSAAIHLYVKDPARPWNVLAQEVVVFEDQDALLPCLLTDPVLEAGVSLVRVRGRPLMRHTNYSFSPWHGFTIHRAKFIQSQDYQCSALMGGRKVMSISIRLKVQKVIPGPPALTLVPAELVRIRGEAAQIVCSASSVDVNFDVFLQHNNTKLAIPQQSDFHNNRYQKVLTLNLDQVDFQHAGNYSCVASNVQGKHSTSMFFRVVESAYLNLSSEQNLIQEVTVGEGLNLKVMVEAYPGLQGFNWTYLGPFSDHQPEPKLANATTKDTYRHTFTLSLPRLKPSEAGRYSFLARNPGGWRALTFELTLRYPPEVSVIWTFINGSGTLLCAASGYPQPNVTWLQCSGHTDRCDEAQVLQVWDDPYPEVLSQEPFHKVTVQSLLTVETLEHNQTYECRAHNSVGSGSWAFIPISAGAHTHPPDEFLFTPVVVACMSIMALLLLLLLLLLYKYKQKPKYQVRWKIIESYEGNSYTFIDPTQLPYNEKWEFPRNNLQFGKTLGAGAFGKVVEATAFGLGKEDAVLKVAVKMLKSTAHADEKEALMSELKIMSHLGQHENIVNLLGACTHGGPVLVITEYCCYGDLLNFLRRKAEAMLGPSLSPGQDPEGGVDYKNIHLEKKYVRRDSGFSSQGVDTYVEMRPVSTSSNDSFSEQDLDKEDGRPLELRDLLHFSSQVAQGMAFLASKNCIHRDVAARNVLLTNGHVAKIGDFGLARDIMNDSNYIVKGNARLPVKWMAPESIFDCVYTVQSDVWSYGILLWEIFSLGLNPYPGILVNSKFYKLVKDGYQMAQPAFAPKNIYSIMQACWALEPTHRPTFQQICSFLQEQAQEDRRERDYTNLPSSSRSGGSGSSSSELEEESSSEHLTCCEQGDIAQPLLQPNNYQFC
Method in brief: (§1)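 Z′-Lyte FRET assay with CSF1R or EGFR and 2 μM Tyr4 peptide substrate in 1× kinase buffer. ATP was supplied as a 100 μM solution, a stock and not the final concentration. Compounds were 3-fold serially diluted in DMSO. Reaction ran 1 h at room temperature, followed by 1 h development and a stop reagent. Phospho-peptide, no-ATP and DMSO controls were included. IC50 by curve fitting; mean of at least three independent experiments.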

[2] = target: Epidermal growth factor receptor (Homo sapiens, UniProt P00533); experiment: Inhibition of recombinant human wild type GST-tagged EGFR cytoplasmic domain (668 to 1210 residues) expressed in baculovirus using tyr4 peptide as substrate after 1 hr by FRET-based Z'-Lyte assay
Sequence of Epidermal growth factor receptor (P00533 whole entry, the tested form may be a part): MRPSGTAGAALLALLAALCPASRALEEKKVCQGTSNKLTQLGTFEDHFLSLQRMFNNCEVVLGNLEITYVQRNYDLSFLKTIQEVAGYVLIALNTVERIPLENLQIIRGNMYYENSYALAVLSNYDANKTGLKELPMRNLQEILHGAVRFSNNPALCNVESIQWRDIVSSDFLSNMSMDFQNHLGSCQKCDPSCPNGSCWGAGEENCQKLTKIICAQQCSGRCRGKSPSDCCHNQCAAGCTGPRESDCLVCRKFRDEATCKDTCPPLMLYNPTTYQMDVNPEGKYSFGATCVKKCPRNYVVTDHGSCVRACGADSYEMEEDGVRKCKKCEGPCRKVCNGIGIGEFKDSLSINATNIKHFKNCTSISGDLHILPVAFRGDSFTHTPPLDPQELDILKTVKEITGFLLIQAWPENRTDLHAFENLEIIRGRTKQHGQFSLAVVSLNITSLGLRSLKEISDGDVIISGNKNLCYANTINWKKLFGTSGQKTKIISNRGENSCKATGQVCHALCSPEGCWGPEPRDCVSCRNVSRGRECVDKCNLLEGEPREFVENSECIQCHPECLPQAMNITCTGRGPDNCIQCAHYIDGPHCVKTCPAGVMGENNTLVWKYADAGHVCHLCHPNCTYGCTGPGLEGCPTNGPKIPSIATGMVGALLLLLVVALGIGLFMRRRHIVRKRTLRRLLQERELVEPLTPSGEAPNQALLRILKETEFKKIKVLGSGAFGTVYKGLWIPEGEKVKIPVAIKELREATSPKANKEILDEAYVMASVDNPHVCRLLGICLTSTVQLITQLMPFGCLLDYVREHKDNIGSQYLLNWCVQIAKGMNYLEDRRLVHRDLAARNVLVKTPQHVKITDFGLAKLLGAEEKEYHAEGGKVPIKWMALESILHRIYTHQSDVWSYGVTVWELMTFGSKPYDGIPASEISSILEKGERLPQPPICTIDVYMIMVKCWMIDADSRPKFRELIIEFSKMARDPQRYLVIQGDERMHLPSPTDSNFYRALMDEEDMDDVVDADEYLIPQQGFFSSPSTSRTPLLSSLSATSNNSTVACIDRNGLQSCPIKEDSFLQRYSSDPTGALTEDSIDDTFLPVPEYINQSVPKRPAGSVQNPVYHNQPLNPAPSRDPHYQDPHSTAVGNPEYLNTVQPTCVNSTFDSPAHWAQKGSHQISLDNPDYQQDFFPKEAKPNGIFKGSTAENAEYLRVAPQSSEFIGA

[3] = Oral bioavailability in Sprague-Dawley rat at 25 mg/kg administered via gavage measured up to 72 hrs by LC/MS analysis; format: ADME, organism-based; settings: in vivo
Method in brief: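 Male Sprague-Dawley rats, 4–6 weeks old, acclimatised 1 week, were dosed iv at 5 mg/kg or by oral gavage at 25 mg/kg. Vehicle was 2% DMSO, 4% EtOH, 4% castor oil, 90% H2O. Blood was drawn by orbital sinus puncture from 2 min to 72 h into heparinized tubes. Plasma was assayed by LC/MS with propranolol as internal standard. Three animals per group.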

[4] = target: Fibroblast growth factor receptor 2 (Homo sapiens, UniProt P21802); experiment: Inhibition of cytoplasmic recombinant human His-tagged FGFR2 (403 to 822 residues) expressed in baculovirus using tyr4 peptide as substrate after 1 hr by FRET-based Z'-Lyte assay
Sequence of Fibroblast growth factor receptor 2 (P21802 whole entry, the tested form may be a part): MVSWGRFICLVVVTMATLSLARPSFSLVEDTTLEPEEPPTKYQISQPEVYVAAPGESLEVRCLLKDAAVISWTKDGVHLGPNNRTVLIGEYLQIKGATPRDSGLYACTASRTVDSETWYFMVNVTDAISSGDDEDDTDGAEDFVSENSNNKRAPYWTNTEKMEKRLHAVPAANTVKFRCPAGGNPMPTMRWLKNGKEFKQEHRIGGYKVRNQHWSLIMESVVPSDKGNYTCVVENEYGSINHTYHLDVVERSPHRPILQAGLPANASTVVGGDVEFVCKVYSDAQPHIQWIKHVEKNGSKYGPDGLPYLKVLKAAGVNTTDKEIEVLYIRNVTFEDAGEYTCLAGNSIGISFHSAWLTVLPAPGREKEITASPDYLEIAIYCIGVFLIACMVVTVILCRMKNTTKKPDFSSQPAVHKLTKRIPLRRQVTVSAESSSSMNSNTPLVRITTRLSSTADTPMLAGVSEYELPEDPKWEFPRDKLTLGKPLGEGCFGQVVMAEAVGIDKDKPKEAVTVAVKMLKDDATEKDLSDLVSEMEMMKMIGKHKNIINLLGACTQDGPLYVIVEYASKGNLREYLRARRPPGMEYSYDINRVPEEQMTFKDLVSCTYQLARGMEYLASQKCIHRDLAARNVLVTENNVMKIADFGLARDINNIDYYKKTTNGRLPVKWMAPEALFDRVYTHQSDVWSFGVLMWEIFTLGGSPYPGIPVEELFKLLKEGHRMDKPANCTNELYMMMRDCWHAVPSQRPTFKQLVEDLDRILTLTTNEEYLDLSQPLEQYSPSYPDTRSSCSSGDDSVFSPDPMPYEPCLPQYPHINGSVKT

[5] = target: Cytoplasmic tyrosine-protein kinase BMX (Homo sapiens) (UniProt P51813); experiment: Inhibition of recombinant human BMX (M1 to H675 residues) expressed in bacterial expression system at 100 nM by KINOMEscan assay relative to control
Sequence of Cytoplasmic tyrosine-protein kinase BMX (Homo sapiens) (P51813 whole entry, the tested form may be a part): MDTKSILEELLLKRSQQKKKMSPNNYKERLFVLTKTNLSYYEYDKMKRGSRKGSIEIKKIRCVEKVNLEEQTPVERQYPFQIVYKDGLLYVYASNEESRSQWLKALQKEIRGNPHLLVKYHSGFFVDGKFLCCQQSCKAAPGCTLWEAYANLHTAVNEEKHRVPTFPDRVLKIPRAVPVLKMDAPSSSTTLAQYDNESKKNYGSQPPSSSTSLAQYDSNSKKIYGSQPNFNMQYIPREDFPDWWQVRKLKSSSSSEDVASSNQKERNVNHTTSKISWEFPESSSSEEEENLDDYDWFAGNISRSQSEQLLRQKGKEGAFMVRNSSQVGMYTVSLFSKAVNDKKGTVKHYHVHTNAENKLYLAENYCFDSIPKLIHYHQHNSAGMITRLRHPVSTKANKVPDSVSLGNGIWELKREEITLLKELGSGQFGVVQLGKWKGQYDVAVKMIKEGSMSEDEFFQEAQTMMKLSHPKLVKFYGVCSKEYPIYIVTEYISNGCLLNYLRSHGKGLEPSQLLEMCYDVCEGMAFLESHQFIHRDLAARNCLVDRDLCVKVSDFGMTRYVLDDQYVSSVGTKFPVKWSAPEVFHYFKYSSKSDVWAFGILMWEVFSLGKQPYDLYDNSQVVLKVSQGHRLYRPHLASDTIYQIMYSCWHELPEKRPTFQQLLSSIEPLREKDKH

[6] = target: T1, Macrophage colony-stimulating factor 1 receptor (Mus musculus) (UniProt P09581); experiment: Inhibition of CSF1R phosphorylation in mouse RAW264.7 cells assessed as reduction in AKT phosphorylation at 80 nM preincubated for 6 hrs followed by CSF1 stimulation for 20 mins by Western blot analysis relative to control; format: cell-based
T1 sequence (whole entry): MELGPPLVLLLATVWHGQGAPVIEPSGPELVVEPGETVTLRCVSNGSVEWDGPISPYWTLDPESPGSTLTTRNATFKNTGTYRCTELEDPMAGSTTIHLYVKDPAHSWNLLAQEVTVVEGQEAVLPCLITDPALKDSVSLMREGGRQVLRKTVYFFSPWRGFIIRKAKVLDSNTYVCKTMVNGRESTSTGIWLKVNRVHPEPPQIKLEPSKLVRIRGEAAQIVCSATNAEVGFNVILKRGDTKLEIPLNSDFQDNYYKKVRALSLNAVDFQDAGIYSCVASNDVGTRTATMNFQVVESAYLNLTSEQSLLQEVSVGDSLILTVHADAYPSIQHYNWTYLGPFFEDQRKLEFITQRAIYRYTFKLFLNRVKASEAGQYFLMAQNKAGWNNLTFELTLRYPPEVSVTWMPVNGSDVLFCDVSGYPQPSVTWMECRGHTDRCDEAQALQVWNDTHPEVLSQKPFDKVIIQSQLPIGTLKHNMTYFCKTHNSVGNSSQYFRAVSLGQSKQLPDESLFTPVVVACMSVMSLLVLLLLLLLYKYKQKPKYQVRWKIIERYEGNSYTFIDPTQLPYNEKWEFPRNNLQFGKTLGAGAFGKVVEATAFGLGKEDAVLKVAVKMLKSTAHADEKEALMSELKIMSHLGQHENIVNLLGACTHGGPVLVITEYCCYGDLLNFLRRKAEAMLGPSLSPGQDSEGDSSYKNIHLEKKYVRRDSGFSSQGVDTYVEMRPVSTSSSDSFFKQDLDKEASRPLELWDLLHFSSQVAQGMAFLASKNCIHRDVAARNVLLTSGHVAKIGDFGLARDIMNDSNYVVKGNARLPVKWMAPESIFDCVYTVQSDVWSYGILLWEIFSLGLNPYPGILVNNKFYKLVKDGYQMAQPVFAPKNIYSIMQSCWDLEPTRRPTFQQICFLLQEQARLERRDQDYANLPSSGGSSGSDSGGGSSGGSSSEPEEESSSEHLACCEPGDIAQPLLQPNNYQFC
Method in brief: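 RAW264.7 cells were seeded, incubated overnight and treated 6 h with graded compound concentrations, then stimulated 20 min with CSF-1 (50 ng/mL). Lysates were run on 8−12% SDS-PAGE and immunoblotted for p-CSF1R (Tyr723), CSF1R, p-AKT, AKT and GAPDH. Bands were quantified and normalized to GAPDH. Mean ± SEM of at least three experiments.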

RAW264.7 [7] = experiment: Antimigratory activity against mouse RAW264.7 cells assessed as inhibition of human LNCaP-MDV-CM mediated macrophage migration at 0.625 uM after 24 hrs by crystal violet staining based transwell assay relative to control; format: functional; settings: RAW264.7, 24 h
Method in brief: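 RAW264.7 cells, (2−4) × 10^5, were placed serum-free in the upper insert of a transwell. The lower chamber held conditioned medium from LNCaP cells grown 48 h in 10% FBS RPMI 1640 with 10 μM MDV3100 or DMSO. Compound at 0.625–5.0 μM was added to the top chamber for 24 h at 37 °C. Migrated cells were fixed in methanol, stained with 0.25% crystal violet and counted in six random fields at 200×. Three independent experiments.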

RAW264.7 [8] = experiment: Inhibition of protumorigenic potential of mouse RAW264.7 cells assessed as abrogation of human LNCAP cell growth enhancement of macrophages at 0.016 uM co-cultured for 48 hrs by CCK8 assay relative to control; format: functional; settings: RAW264.7, 48 h
Method in brief: (§2)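 LNCaP cells, (2−4) × 10^5, were seeded in the lower transwell chamber. After 2 h, (1−2) × 10^6 RAW264.7 cells were added in a 0.4 μm insert. Compound at 0.016–2.0 μM was added to the top chamber and cells were cocultured 48 h at 37 °C. LNCaP cells were then imaged and counted by CCK8. Run three times, each in triplicate.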

RAW264.7 [9] = experiment: Inhibition of protumorigenic potential of mouse RAW264.7 cells assessed as abrogation of human LNCAP cell growth enhancement of macrophages at 0.08 uM co-cultured for 48 hrs by CCK8 assay relative to control; format: functional; settings: RAW264.7, 48 h; method in brief: as §2
Homo sapiens [10] = species: Homo sapiens; experiment: Selectivity ratio of IC50 for recombinant human wild type GST-tagged EGFR cytoplasmic domain (668 to 1210 residues) expressed in baculovirus to IC50 for recombinant human His-tagged CSF1R cytoplasmic domain (538 to 910 residues) expressed in baculovirus; method in brief: as §1
Homo sapiens [11] = species: Homo sapiens; experiment: Selectivity ratio of IC50 for recombinant cytoplasmic human GST-tagged PDGFRalpha expressed in baculovirus to IC50 for recombinant human His-tagged CSF1R cytoplasmic domain (538 to 910 residues) expressed in baculovirus
RAW264.7 [12] = experiment: Inhibition of protumorigenic potential of mouse RAW264.7 cells assessed as abrogation of human LNCAP cell growth enhancement of macrophages co-cultured for 48 hrs by CCK8 assay; format: functional, cell-based; method in brief: as §2

IC50 [1]: 3 nM | IC50 [2]: 360 nM | bioavailability [3]: 44.4% | IC50 [4]: 27 nM | inhibition [5]: > 90% | inhibition [6]: 50% | Ratio IC50 (Homo sapiens [10]): 120 | Ratio IC50 (Homo sapiens [11]): 10 to 35
SMILES: CCC(=O)N1CC[C@H](N2C(=O)N(c3cc(OC)ccc3Cl)Cc3cnc(Nc4ccc(N5CCN(C6COC6)CC5)c(C)c4)nc32)C1
inhibition at 0.625 µM (RAW264.7 [7]): 44.5% | inhibition at 0.016 µM (RAW264.7 [8]): 63.4% | inhibition at 0.08 µM (RAW264.7 [9]): 70% | inhibition (RAW264.7 [12]): Dose-dependent effect
